# ChEMBL document CHEMBL5724801, “EUbOPEN Chemogenomics Library - Multiplex” (2024)
# “And” between values parts separate entries of the source, which are not always exact repeats. Equal values may be shown once.
# Columns and labels:
# [1] = system: HEK-293T; assay: Multiplex assay against HEK293T; assay type: toxicity, cell-based; details: human
# Outline: (§1)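 Cells stained live at seeding with Hoechst33342, BioTracker Green Microtubule Cytoskeleton Dye, MitoTracker Red and Annexin V Alexa Fluor 680 were imaged on a CQ1 microscope at 37°C and 5% CO2 after compound addition. Their classification by CellPathfinder machine-learning gating ran from Hoechst high-intensity objects versus normal cells, to healthy, pyknosed or fragmented nuclei among normal cells, to mitotic or apoptotic among pyknosed cells. Tubulin, mitochondrial-mass and membrane-permeability phenotypes are per cents of healthy-nucleus cells.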
# [2] = system: U2OS; assay: Multiplex assay against U2OS; assay type: toxicity, cell-based; details: human; outline: as §1
# [3] = 24 h, 10 µM, compound concentration 10 uM
# [4] = 48 h, 1 µM, compound concentration 1 uM
# [5] = 48 h, 10 µM, compound concentration 10 uM
# [6] = 12 h, 1 µM, compound concentration 1 uM
# [7] = 12 h, 10 µM, compound concentration 10 uM
# [8] = 24 h, 1 µM, compound concentration 1 uM
smiles,measurement,setting,value
Cc1cccc(NC(=O)CN2CCC(c3ccccn3)CC2)c1.Cl.Cl,Population Fragmented Nuclei (%),[1]; [3],8% and 11%
same,Population Healthy Nuclei (%),[1]; [3],74% and 75%
same,Population Hoechst High Intensity Objects (%),[1]; [3],7%
same,Population Membrane Permeable-Phenotype (%),[1]; [3],0%
same,Population Mitochondria Different-Phenotype (%),[1]; [3],60% and 64%
same,Population Mitotic Cells (%),[1]; [3],40% and 50%
same,Population Normal (%),[1]; [3],92%
same,Population Pyknosed Nuclei (%),[1]; [3],17% and 13%
same,Population Tubulin-Different-Phenotype (%),[1]; [3],38% and 26%
same,Total Cell Count,[1]; [3],350 and 348
same,Population Apoptotic (%),[1]; [4],30% and 46%
same,Population Fragmented Nuclei (%),[1]; [4],13% and 8%
same,Population Healthy Nuclei (%),[1]; [4],76% and 83%
same,Population Hoechst High Intensity Objects (%),[1]; [4],2% and 4%
same,Population Membrane Permeable-Phenotype (%),[1]; [4],0%
same,Population Mitochondria Different-Phenotype (%),[1]; [4],25% and 24%
same,Population Mitotic Cells (%),[1]; [4],69% and 53%
same,Population Normal (%),[1]; [4],97% and 95%
same,Population Pyknosed Nuclei (%),[1]; [4],9% and 8%
same,Population Tubulin-Different-Phenotype (%),[1]; [4],21% and 13%
same,Total Cell Count,[1]; [4],688 and 524
same,Population Apoptotic (%),[1]; [5],46% and 48%
same,Population Fragmented Nuclei (%),[1]; [5],13% and 16%
same,Population Healthy Nuclei (%),[1]; [5],75% and 76%
same,Population Hoechst High Intensity Objects (%),[1]; [5],4% and 2%
same,Population Membrane Permeable-Phenotype (%),[1]; [5],0%
same,Population Mitochondria Different-Phenotype (%),[1]; [5],45% and 37%
same,Population Mitotic Cells (%),[1]; [5],53% and 51%
same,Population Normal (%),[1]; [5],95% and 97%
same,Population Pyknosed Nuclei (%),[1]; [5],10% and 7%
same,Population Tubulin-Different-Phenotype (%),[1]; [5],26% and 20%
same,Total Cell Count,[1]; [5],515 and 544
same,Population Apoptotic (%),[2]; [6],90% and 57%
same,Population Fragmented Nuclei (%),[2]; [6],27% and 17%
same,Population Healthy Nuclei (%),[2]; [6],67% and 76%
same,Population Hoechst High Intensity Objects (%),[2]; [6],1% and 0%
same,Population Membrane Permeable-Phenotype (%),[2]; [6],5% and 4%
same,Population Mitochondria Different-Phenotype (%),[2]; [6],2%
same,Population Normal (%),[2]; [6],98% and 99%
same,Population Pyknosed Nuclei (%),[2]; [6],5% and 6%
same,Population Tubulin-Different-Phenotype (%),[2]; [6],3%
same,Total Cell Count,[2]; [6],208 and 111
same,Population Apoptotic (%),[2]; [7],72% and 66%
same,Population Fragmented Nuclei (%),[2]; [7],34% and 21%
same,Population Healthy Nuclei (%),[2]; [7],55% and 70%
same,Population Hoechst High Intensity Objects (%),[2]; [7],2% and 1%
same,Population Membrane Permeable-Phenotype (%),[2]; [7],8% and 12%
same,Population Mitochondria Different-Phenotype (%),[2]; [7],6% and 7%
same,Population Mitotic Cells (%),[2]; [7],27% and 33%
same,Population Normal (%),[2]; [7],97% and 98%
same,Population Pyknosed Nuclei (%),[2]; [7],10% and 8%
same,Population Tubulin-Different-Phenotype (%),[2]; [7],3% and 9%
same,Total Cell Count,[2]; [7],216 and 111
same,Population Apoptotic (%),[2]; [8],76% and 73%
same,Population Fragmented Nuclei (%),[2]; [8],22% and 21%
same,Population Healthy Nuclei (%),[2]; [8],70% and 67%
same,Population Hoechst High Intensity Objects (%),[2]; [8],3% and 0%
same,Population Membrane Permeable-Phenotype (%),[2]; [8],5% and 7%
same,Population Mitochondria Different-Phenotype (%),[2]; [8],3% and 4%
same,Population Mitotic Cells (%),[2]; [8],23% and 26%
same,Population Normal (%),[2]; [8],96% and 99%
same,Population Pyknosed Nuclei (%),[2]; [8],7% and 11%
same,Population Tubulin-Different-Phenotype (%),[2]; [8],3% and 5%
same,Total Cell Count,[2]; [8],249 and 135
same,Population Apoptotic (%),[2]; [3],85% and 75%
same,Population Fragmented Nuclei (%),[2]; [3],32% and 20%
same,Population Healthy Nuclei (%),[2]; [3],55% and 73%
same,Population Hoechst High Intensity Objects (%),[2]; [3],3% and 2%
same,Population Membrane Permeable-Phenotype (%),[2]; [3],6% and 17%
same,Population Mitochondria Different-Phenotype (%),[2]; [3],3% and 5%
same,Population Mitotic Cells (%),[2]; [3],14% and 25%
same,Population Normal (%),[2]; [3],96% and 97%
same,Population Pyknosed Nuclei (%),[2]; [3],11% and 6%
same,Population Tubulin-Different-Phenotype (%),[2]; [3],2% and 10%
same,Total Cell Count,[2]; [3],243 and 131
same,Population Apoptotic (%),[2]; [4],82% and 94%
same,Population Fragmented Nuclei (%),[2]; [4],18% and 17%
same,Population Healthy Nuclei (%),[2]; [4],72%
same,Population Hoechst High Intensity Objects (%),[2]; [4],2% and 3%
same,Population Membrane Permeable-Phenotype (%),[2]; [4],6% and 2%
same,Population Mitochondria Different-Phenotype (%),[2]; [4],3%
same,Population Normal (%),[2]; [4],97% and 96%
same,Population Pyknosed Nuclei (%),[2]; [4],8% and 10%
same,Population Tubulin-Different-Phenotype (%),[2]; [4],3% and 2%
same,Total Cell Count,[2]; [4],341 and 182
same,Population Apoptotic (%),[2]; [5],96% and 83%
same,Population Fragmented Nuclei (%),[2]; [5],29% and 19%
same,Population Healthy Nuclei (%),[2]; [5],60% and 74%
same,Population Hoechst High Intensity Objects (%),[2]; [5],3%
same,Population Membrane Permeable-Phenotype (%),[2]; [5],6% and 10%
same,Population Mitochondria Different-Phenotype (%),[2]; [5],6% and 4%
same,Population Normal (%),[2]; [5],96%
same,Population Pyknosed Nuclei (%),[2]; [5],9% and 6%
same,Population Tubulin-Different-Phenotype (%),[2]; [5],3% and 4%
same,Total Cell Count,[2]; [5],303 and 198
